Screening data deposited in PubChem BioAssay by Johns Hopkins Ion Channel Center.
KCNQ1 pot = potentiators or activators of KCNQ1 channel, primary screen, cell-based, thallium flux, high-throughput; Potassium voltage-gated channel subfamily KQT member 1 (Homo sapiens), P51787; CHO-K1 KCNQ1, thallium flux FluxOR fluorescence; hits give high values; B-score at 10 µM; hit rate 0.35% among 310,000; AID 2648, 2010;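 active = fluorescence ratio B-score, a plate-corrected score, at least three library SD, with initial intensity B-score within 5 SD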
Target sequence (P51787 whole entry, looked up): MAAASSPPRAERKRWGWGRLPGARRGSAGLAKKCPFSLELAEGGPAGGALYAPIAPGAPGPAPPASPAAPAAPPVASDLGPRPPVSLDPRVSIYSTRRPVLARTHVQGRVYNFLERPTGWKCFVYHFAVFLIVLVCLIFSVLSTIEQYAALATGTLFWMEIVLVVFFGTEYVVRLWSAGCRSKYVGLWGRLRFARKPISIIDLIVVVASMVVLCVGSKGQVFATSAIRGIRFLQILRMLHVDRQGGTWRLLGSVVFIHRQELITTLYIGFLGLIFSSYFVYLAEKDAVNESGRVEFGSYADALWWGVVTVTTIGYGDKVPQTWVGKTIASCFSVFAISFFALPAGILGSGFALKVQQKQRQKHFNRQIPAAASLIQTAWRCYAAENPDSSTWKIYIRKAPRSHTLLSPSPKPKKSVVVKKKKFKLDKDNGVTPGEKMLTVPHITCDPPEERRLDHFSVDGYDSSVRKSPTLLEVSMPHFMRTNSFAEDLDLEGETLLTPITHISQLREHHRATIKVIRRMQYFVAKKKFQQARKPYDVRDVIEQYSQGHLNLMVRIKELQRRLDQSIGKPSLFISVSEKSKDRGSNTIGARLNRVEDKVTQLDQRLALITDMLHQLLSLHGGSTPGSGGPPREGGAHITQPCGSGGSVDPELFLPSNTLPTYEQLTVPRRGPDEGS
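Assay system: CHO-K1 cells stably expressing KCNQ1. Medium: assay buffer for compound exposure, DMSO matched across wells. Timing: 37 °C overnight plating, 90-min dark dye load, 20-min compound pretreatment. Signal: kinetic FluxOR fluorescence, 10 s baseline plus 110 s post-stimulus.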
KCNK3 inh = human KCNK3 channel inhibitors, primary screen, CHO cells, FluxOR thallium flux, B-score | Potassium channel subfamily K member 3 (Homo sapiens), O14649 | FluxOR fluorescence; hits give low values | B-score at 10 µM | hit rate 0.84% among 340,000 | AID 602410, 2012;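 active = B-score under library mean minus 4 SD, starting fluorescence ratio at most library mean plus 5 SD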;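 also: more negative B-score means stronger inhibition of thallium flux through KCNK3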
hERG rescue = hERG rescue from dofetilide block, primary screen, cell-based, CHO-hERG, FluxOR thallium flux, dofetilide IC70; Voltage-gated inwardly rectifying potassium channel KCNH2 (Homo sapiens), Q12809; dofetilide IC70 present; activation (rescue from dofetilide block), less the hit threshold, % at 10 µM; hit rate 0.51% among 310,000;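 active = activation above the mean of controls blocked by dofetilide plus 5 SD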;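 also: thallium influx through hERG after potassium depolarization seen as dye fluorescence rise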
KCNK9 inh = KCNK9 potassium channel inhibitors, primary screen, HEK293 cells, thallium flux; FluxOR thallium flux fluorescence; hits give low values; hit rate 1.2% among 310,000; B-score at 10 µM; AID 488922, 2010;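 active = ratio B-score over 3 SD below the library mean, with starting fluorescence within 5 SD of its mean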;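 also: negative B-score means less thallium flux so channel inhibition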
KCNQ1 inh = inhibitors of human KCNQ1 channel, primary screen, cell-based, thallium flux, high-throughput; Potassium voltage-gated channel subfamily KQT member 1 (Homo sapiens), P51787; CHO-K1 KCNQ1, FluxOR thallium flux fluorescence; hits give high values; B-score at 10 µM; hit rate 1.3% among 310,000; AID 2642, 2010;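 active = compounds whose thallium flux B-score, printed positive for inhibition, exceeds three library SD while starting fluorescence stays within three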;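 also: channel opened by potassium depolarization with thallium stimulus after 20 min compound exposure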
KCNK9 block conf = KCNK9 potassium channel inhibitors, confirmation, HEK293 cells, thallium flux, duplicate. shares compounds with KCNK9 inh. FluxOR thallium flux fluorescence. inhibition, % at 10 µM. hit rate 43% among 4,900. AID 492992, 2010;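 active = thallium signal inhibited by more than 5 SD of the compound-free buffer control wells, on both duplicate plates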;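 also: 0% = assay buffer control wells without compound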
Kir21 sel = mouse Kir2.1 channel inhibition, confirmation, selectivity assay for KCNK9 modulator project, cell-based, HEK293, thallium flux | shares compounds with KCNK9 inh | Kir2.1 cells, FluxOR thallium flux fluorescence | inhibition, % at 10 µM | hit rate 4% among 4,900;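 active = thallium signal drop more than 5 SD beyond the mean of the no-compound control wells, seen in both duplicate plates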;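 also: signal is fluorescence rise after thallium addition divided by baseline fluorescence; plate controls were assay buffer only for no effect and full block by chlorpromazine control for full effect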
HEK293 Tl ctr = thallium flux in non-induced HEK293 cells, confirmation, counter-screen for KCNK9 inhibitor project, cell-based, second counter screen, non-induced KCNK9-HEK293; inhibition, % at 10 µM; shares compounds with KCNK9 inh; FluxOR thallium flux; AID 492997, 2010; hit rate 40% among 4,900;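 active = thallium signal drop beyond 5 SD of the untreated control mean, on both duplicate plates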;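 also: plate controls were buffer only IC0 wells for no effect and SID17386958 at its maximal inhibitory level for full effect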
The depositor's hits bear a star; i = inactive; / = no result given. Only some compounds are listed: those with a hit (about 3.1% of all), similar ones and a draw of the others.

SMILES | KCNQ1 pot | KCNK3 inh | hERG rescue | KCNK9 inh | KCNQ1 inh | KCNK9 block conf | Kir21 sel | HEK293 Tl ctr
Cc1ccc2sc(NNC(=O)c3cc(=O)c4ccccc4o3)nc2c1C | i | i | -21 | i | i | i | i | i
Cc1ccc(-n2ncc3c2CCCC3NC(=O)CSc2ccccn2)cc1C (stereo not given) | i | i | -15 | i | i | i | i | i
Nn1c(SCC(=O)Nc2c(Cl)cccc2Cl)nncc1=O | i | i | -11 | i | i | / | / | /
CCOC(=O)C1=NN(C(=O)COc2ccccc2)C(O)(c2ccc(Br)cc2)C1 (stereo not given) | i | i | 1 | -11* | i | i | i | i
COc1cccc(/C=C/C(=O)OCC(=O)NCC2CCCCC2)c1OC | / | i | / | / | / | / | / | /
O=C(Oc1ccc2ccccc2c1)c1cncc(Br)c1 | i | i | -9 | i | i | / | / | /
O=C(Cc1ccc(NC(=O)C2CCN(C(=O)C3CCCCC3)CC2)cc1)Nc1ccc(C(=O)N2CCOCC2)cc1 | / | i | / | / | / | / | / | /
Fc1cccc(CSc2ncnc3c2ncn3C2CCCCO2)c1 (stereo not given) | / | i | / | / | / | / | / | /
COCCn1c(SCC(=O)NNC(=O)c2cc(Cl)ccc2OC)nnc1-c1ccncc1 | / | i | / | / | / | / | / | /
Cc1ccc(-c2nnc(CSc3nc(C(C)C)nc4sc(C)c(C)c34)o2)cc1 | i | i | -12 | i | i | i | i | i
CCN(Cc1ccccc1)C(=O)COc1cc(=O)n(CC)c2ccccc12 | i | i | -8 | i | i | i | i | i
Cc1ccc(C)c(NS(=O)(=O)c2cc(C(=O)Nc3ccccc3-c3ccccc3)ccc2Cl)c1 | i | i | -2 | -13* | i | 39%* | i | 32%*
O=C1CCC(/C=C/c2ccccc2)=NN1Cc1ccc(F)cc1 | i | i | -10 | i | i | i | i | i
COc1ccc(N(CC(=O)NCCc2cccc(C)c2)S(=O)(=O)c2c(C)noc2C)cc1 | i | i | -8 | i | i | / | / | /
Cc1sc2ncnc(N3CCC(C(=O)N4CC(C)SC4=Nc4ccc(Cl)cc4)CC3)c2c1C (stereo not given) | / | i | / | / | / | / | / | /
C/C(=N\Nc1ccc(C#N)cc1[N+](=O)[O-])c1ccc(C)o1 | i | i | 2 | i | i | / | / | /
CCOC(=O)C(NC(=O)c1ccccc1Cl)(Nc1ccc(C(F)(F)F)cc1)C(F)(F)F (stereo not given) | i | i | -7 | -12* | i | 66%* | i | 42%*
Cn1ncc2c(=S)nc(Cl)[nH]c21 | / | i | / | / | / | / | / | /
NC(=O)C1CCN(c2nc(-c3ccccc3)nc3ccccc23)CC1 | i | i | -18 | i | i | / | / | /
CCn1cc(C(=O)N2CCCC(C(=O)c3ccc4ccccc4c3)C2)cn1 (stereo not given) | i | i | -3 | i | i | i | i | i
CCc1nn2c(=O)cc(CSCC(=O)Nc3ccccc3Cl)nc2s1 | i | i | -7 | i | i | / | / | /
COc1ccc(-c2ocnc2C(=O)Nc2ccccc2N2CCCCC2)cc1 | i | i | -8 | -9.3* | i | i | i | 28%*
Clc1ccc(C(c2nnnn2C2CCCCC2)N(Cc2cccnc2)Cc2ccco2)cc1 (stereo not given) | i | i | -9 | -11* | i | i | i | 45%*
Cc1ccc(-c2cc(C(=O)N3CCCc4ccccc43)c3ccccc3n2)cc1 | i | i | -5 | i | i | / | / | /
CN1c2ccccc2C(C)(C)[C@]12C=Cc1cc(O)ccc1O2 | i | i | -27 | i | 13* | i | 33%* | i
SMILES | KCNQ1 pot | KCNK3 inh | hERG rescue | KCNK9 inh | KCNQ1 inh | KCNK9 block conf | Kir21 sel | HEK293 Tl ctr
Cc1cc(Br)c(NC(=O)COC(=O)c2ccc[n+]([O-])c2)c(Br)c1 | / | i | / | / | / | / | / | /
O=C(Cc1ccsc1)N1CCc2c([nH]c3ccccc23)C1c1ccccn1 (stereo not given) | i | i | -7 | i | i | / | / | /
COc1cccc(CN(C)C(=O)c2ccc(NS(=O)(=O)c3ccc4[nH]c(=O)[nH]c4c3)cc2)c1OC | i | i | -9 | i | i | / | / | /
CCOc1ccc(CCNC(=O)CCOc2cc(C)ccc2C)cc1OCC | i | i | -4 | i | i | i | i | 34%*
CC(c1ccccc1)N(CC(=O)NC1CCCCC1)S(=O)(=O)c1cccc(C(F)(F)F)c1 (stereo not given) | i | i | -9 | -8.2* | i | 49%* | i | 47%*
CN(CC(=O)Nc1ccccc1C(F)(F)F)C(=O)CCc1nc2ccccc2c(=O)[nH]1 | i | i | -19 | i | i | / | / | /
COc1ccc(C(CNC(=O)c2ccc(OCc3c(C)noc3C)cc2)N2CCCC2)cc1 (stereo not given) | / | i | / | / | / | / | / | /
COc1ccccc1NC(=O)C1CC(=O)OC1c1ccccc1 (stereo not given) | i | i | -11 | i | i | / | / | /
CN(c1ccccc1)c1nc(N)c([N+](=O)[O-])c(Nc2ccc(F)cc2)n1 | i | i | -11 | i | i | / | / | /
Cc1cccc(NC(=O)c2ccccc2OCC(=O)c2ccccc2)c1 | i | i | -12 | i | i | / | / | /
O=C(CN(c1cccc(C(F)(F)F)c1)S(=O)(=O)c1ccc(Cl)c([N+](=O)[O-])c1)NCc1ccccc1Cl | i | i | -8 | -8.3* | i | 42%* | i | 36%*
